From ChEMBL document CHEMBL1158835, “Hirsutane sesquiterpenes from the fungus Lentinus connatus BCC 8996” (J Nat Prod, 2005)
In brackets after ≈: the same amount, converted by molar mass.

Key:
Plasmodium falciparum = assay: Antimalarial activity against multidrug-resistant Plasmodium falciparum K1 after 42 hrs by [3H]hypoxanthine uptake; type: functional, organism-based
Method in brief: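 Microculture radioisotope method following Desjardins; growth of multidrug-resistant K1 parasites read as in vitro [3H]-hypoxanthine uptake. IC50 = concentration giving 50% reduction in parasite growth. Dihydroartemisinin run as standard.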

KB = assay: Cytotoxicity against human KB cells by SRB assay; type: functional, cell-based
Method in brief: (§1)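 Colorimetric (Skehan) cytotoxicity assay on KB human epidermoid carcinoma, BC human breast cancer, NCI-H187 human small cell lung cancer, and Vero African green monkey kidney […] cells. Ellipticine served as the reference substance. Activity is expressed as IC50.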

[1] = Cytotoxicity against human BC cells by SRB assay; type: functional, cell-based; method in brief: as §1
NCI-H187 = assay: Cytotoxicity against human NCI-H187 cells by SRB assay; type: functional, cell-based; method in brief: as §1
Vero = assay: Cytotoxicity against african green monkey Vero cells by SRB assay; type: cell-based; details: Chlorocebus sabaeus; method in brief: as §1

| Structure (SMILES) | IC50 (Plasmodium falciparum) [µg/mL] | IC50 (KB) [µg/mL] | IC50 [1] [µg/mL] | IC50 (NCI-H187) [µg/mL] | IC50 (Vero) [µg/mL] |
| --- | --- | --- | --- | --- | --- |
| COc1ccc2c(c1)C(=O)CC(C)(C)O2 | > 20 | > 20 | > 20 | > 20 | > 50 |
| C[C@H]1[C@@H](O)O[C@@H]2O[C@@]3(C)CC[C@H]4[C@H](C)CC[C@@H]1[C@@]24OO3 [ARTENIMOL] | 0.0018 (≈ 0.00633 µM) | – | – | – | – |
| CC1=C(O)C(=O)[C@]2(O)C[C@H]3CC(C)(C)[C@H](O)[C@H]3[C@]12C [CONNATUSIN A] | > 20 | > 20 | > 20 | > 20 | > 50 |
| CC1(C)C[C@@H]2CC3=CC(=O)[C@@](O)(CO)[C@@]3(C)[C@@H]2[C@H]1O [CONNATUSIN B] | > 20 | > 20 | > 20 | > 20 | > 50 |
| Cc1c2ccncc2c(C)c2c1[nH]c1ccccc12 [ELLIPTECINE] | – | 0.21 (≈ 0.853 µM) | 0.27 (≈ 1.1 µM) | 0.32 (≈ 1.3 µM) | – |
| C=C1[C@@H](O)[C@H]2O[C@]23C[C@H]2CC(C)(C)[C@H](O)[C@H]2[C@]13C [HYPNOPHILIN 1] | 3.1 (≈ 12.4 µM) | > 20 | > 20 | 0.67 (≈ 2.68 µM) | 1.1 (≈ 4.39 µM) |
| C=C1C(=O)[C@H]2O[C@]23C[C@H]2CC(C)(C)[C@H](O)[C@H]2[C@]13C [HYPNOPHILIN] | > 20 | > 20 | > 20 | > 20 | > 50 |
| CC(C)=C[C@@H](O)C1=CC(=O)[C@@H]2O[C@@H]2C1=O [PANEPOXYDIONE] | 2.1 (≈ 10.1 µM) | 0.8 (≈ 3.84 µM) | 0.8 (≈ 3.84 µM) | 0.22 (≈ 1.06 µM) | 0.2 (≈ 0.961 µM) |
| CC(C)=C[C@H](O)C1=C[C@@H](O)[C@@H]2O[C@@H]2C1=O [PANEPOXYDONE] | 3.4 (≈ 16.2 µM) | 1.9 (≈ 9.04 µM) | 2.9 (≈ 13.8 µM) | 0.66 (≈ 3.14 µM) | 0.9 (≈ 4.28 µM) |
